# Screening results deposited in PubChem BioAssay by Sanford-Burnham Center for Chemical Genomics.
# Apaf-1 act: activators of human Apaf-1 apoptosome, primary screen, biochemical, DEVD-Rh110 fluorescence, uHTS. Apoptotic protease-activating factor 1 (Homo sapiens), O14727. Apaf-1 apoptosome caspase-3 activation; stronger effect = lower value. activity change, negative = activation, % at 20 µM. hit rate 0.31% among 330,000;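 active = activity change at or below -40% at 20 µM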
#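 System: Reconstituted apoptosome of Apaf-1, cytochrome c, caspase-9, procaspase-3 | Reagent: dATP, cytochrome c, and (Z-DEVD)2-Rh110 caspase-3 substrate | Times: 30 min compound preincubation and 50 min reaction, both room temperature | Detection: Caspase-3-released Rh110 fluorescence, 540 nm emission, 480 nm excitation | Measure: Caspase-3 activity via Apaf-1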
# Rh110 act interf: Rh110 fluorescence interference by putative Apaf-1 activators, confirmation, artefact control for Apaf-1 activator project, biochemical, 20 µM; shares compounds with Apaf-1 act; quenched caspase reaction, Ex480/Em540; fluorescence interference (activity change), % at 20 µM, hits read low; 980 tested, under 10 active;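 active = mean activity change at or below -40% when tested at 20 µM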
# Apaf-1 act conf2: Apaf-1 activators, single-dose retest, confirmation, biochemical, fluorescence, DEVD-Rh110, 20 µM | reconstituted apoptosome caspase-3 activity; stronger effect = lower value | activity change, negative = activation, % at 20 µM | hit rate 5% among 980 | AID 504617, 2011 | shares compounds with Apaf-1 act;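 active = mean activity change at or below -40%, meaning activation of 40% or more, at 20 µM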
# Fluor interf act: fluorescence interference of Apaf-1 activator hits, dose response, artefact control for Apaf-1 activator project; shares compounds with Apaf-1 act; fluorescence interference counterscreen, Apaf-1 activator assay; EC50, µM; 55 tested, under 10 active; call rule not given here
# An asterisk follows results filed as active; · = no result given. The list is a sample of the results.
SMILES,Apaf-1 act,Rh110 act interf,Apaf-1 act conf2,others
CCOc1cc(CNc2ccc(O)cc2)ccc1OCc1ccc(Cl)cc1Cl,93.5,·,·,
COc1ccc([N+](=O)[O-])cc1NC(=O)CCS(=O)(=O)c1ccc(Br)cc1,-110.8*,-4.5,-100.7*,Fluor interf act=>100
Cc1cccc(NC(=O)c2sc3nc4c(c(-c5cccs5)c3c2N)CN(C)CC4)c1,49.9,·,·,
CC[C@]12c3[nH]c4ccc(Cl)cc4c3CCN1C(=O)[C@@H](CC(=O)NCC13CC4CC(CC(C4)C1)C3)C[C@@H]2C(=O)N1CCN(C(=O)c2ccco2)CC1,43.7,·,·,
COc1ccc(C(CNC(=O)c2cc3c(s2)CCC(C)C3)N2CCCC2)cc1 (stereo unspecified),60.6,·,·,
C[C@@]12CCC=C[C@H]1[C@H](c1ccc3ccccc3c1Br)N(Cc1ccccc1)C2=O,49.2,·,·,
COc1cccc(-c2cn3nc4c(nc3n2)CCCC4)c1,53.4,·,·,
O=C(Nc1cccc(CCc2ccccn2)c1)c1cc(F)c(F)cc1Cl,-109.1*,10.1,17.1,
CCN(CC)C(=O)C(=O)c1c(-c2ccccc2)[nH]c2ccccc12,-509.5*,10.1,16.6,
CC1(C)Cc2ccccc2C2=NNC(=O)C2=N1,62.1,·,·,
CCOC(=O)c1nn(-c2ccccc2)c(=O)c2c(N)scc12,55.5,·,·,
O=C(CCN1CCOCC1)N1CCCC(Nc2ccc(F)cc2)C1 (stereo unspecified),-56.3*,2.8,4.8,
CCOc1cc(NCc2ccccc2)c2ncn(C(C)C)c2c1,41.7,·,·,
COc1ccc(-c2coc3c(CN4CCCCC4)c(O)c(CN4CCCCC4)c(O)c3c2=O)cc1,42.5,·,·,
COc1ccc(NC(=O)C(c2ccccn2)N(C(C)=O)c2ccc(C)cc2)cc1 (stereo unspecified),-415.4*,7.6,6.0,
O=C(CSc1nnc(-c2ccc(F)cc2)n1CC1CCCO1)NCc1ccco1 (stereo unspecified),53.6,·,·,
C[C@H](CO)N1C[C@H](C)[C@@H](CN(C)Cc2ccc(-c3ccccc3)cc2)Oc2c(NC(=O)Cc3ccccc3)cccc2C1=O,43.4,·,·,
Cc1cc2oc3cc(NCCC4CCCN4C)ccc3c(=O)c2cc1C (stereo unspecified),43.5,·,·,
C#CCOCCOCCOCCNc1nc(N2CCN(C(=O)C([C@@H](C)CC)n3cc(C(N)COC(=O)C(F)(F)F)nn3)CC2)nc(N2CCN(C(=O)[C@H](Cc3cc4ccccc4[nH]3)n3cc(C(N)CO)nn3)CC2)n1 (stereo partly specified),49.2,·,·,
Cc1ccc(C)c(-n2ccnc2SCC(=O)O)c1,-464.7*,-10.9,8.3,
COc1ccc(C(=O)n2nc(-c3ccccc3)nc2N)cc1OC,-363.1*,-5.8,9.8,
NS(=O)(=O)c1ccc(N=Nc2c[nH]c(=O)c(O)c2)cc1,73.5,·,·,
CCCCCCCCCCOC(=O)Cn1c(COc2ccc(OC)cc2)[n+](C)c2ccccc21,72.4,·,·,
COc1ccc(CCNC(=O)CSc2nnc(-c3ccco3)c(-c3ccco3)n2)cc1OC,42.5,·,·,
CCOc1ccc2nc(N(CCN(C)C)C(=O)c3ccc4c(c3)CCCC4)sc2c1,54.7,·,·,
SMILES,Apaf-1 act,Rh110 act interf,Apaf-1 act conf2,others
CCc1cc2c(NCc3ccco3)ncnc2s1,-109.8*,0.0,1.7,
O=C(CCc1ccccc1)N[C@@H]1c2ccccc2CC[C@H]1OCc1ccccc1,-41.2*,2.4,6.3,
CC(=O)c1ccc(OCCCC(=O)N2CCN(S(=O)(=O)c3ccc(C)cc3C)CC2)cc1,40.5,·,·,
CSCCC(NC(=O)COc1ccccc1)C(=O)N1CCC(C(N)=O)CC1 (stereo unspecified),63.7,·,·,
CCCCOc1cc(C(=O)OCCN(CC)CC)ccc1N,2.8,·,·,
COc1cc2c(cc1OC)CN(Cc1cc(=O)n3c(-c4ccccc4)csc3n1)CC2,41.9,·,·,
N#Cc1c(/N=C/c2ccco2)sc2c1CCCCC2,-169.2*,1.5,22.0,
COc1ccc(N2CCN(C(=O)Cc3ccc(OC)c(OC)c3)CC2)cc1,-535.1*,5.5,-4.2,
O=c1[nH]c(C2CCN(S(=O)(=O)c3ccc(C(F)(F)F)cc3)CC2)nc2c1nnn2Cc1ccc(F)cc1,41.2,·,·,
COc1cc(/C=C2/C(=O)N(c3cccc(Br)c3)N=C2C)cc(OC)c1O,82.2,·,·,
Cc1ccc2c(C)nc(Nc3nc(CSc4nc5ccccc5[nH]4)cc(=O)[nH]3)nc2c1,-71.4*,4.3,5.1,
COc1ccc(Nc2ccc3c(c2)=NC2(CCCCC2)[N+]=3[O-])cc1,79.7,·,·,
c1ccc2c(c1)CC/C2=N/Nc1nc2ccccc2[nH]1,57.1,·,·,
